Measurements as given in paper PMC4097008 (Molecular immunology, 2014).
pKd: −log10 of the molar value. Read-outs that look alike come from different tables or passages of the source.

Experiments:
[1] = molecular target: T1, Bla g 4 (Blattella germanica, UniProt P54962); test: isothermal titration calorimetry; format: binding
Summary of the method: (§1)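 Bla g 4 binding enthalpy was recorded by ITC at 25°C in 20 mM phosphate buffer, pH 8.0, with 100 μM protein and test amine titrant at 1 mM initial concentration. Supporting 1H-15N HSQC titrations used 0.2 mM 15N-labelled Bla g 4 (M9, 15N ammonium chloride) in 20 mM acetate, pH 4.5, 10% D2O, at 308 K and 800 MHz. Protein:ligand molar ratios were 1:0, 1:0.5, 1:1 and 1:2.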

[2] = molecular target: T1, Bla g 4; test: isothermal titration calorimetry; format: binding; remark: listed apart in the source
Summary of the method: as §1

T1 sequence (P54962 7-182): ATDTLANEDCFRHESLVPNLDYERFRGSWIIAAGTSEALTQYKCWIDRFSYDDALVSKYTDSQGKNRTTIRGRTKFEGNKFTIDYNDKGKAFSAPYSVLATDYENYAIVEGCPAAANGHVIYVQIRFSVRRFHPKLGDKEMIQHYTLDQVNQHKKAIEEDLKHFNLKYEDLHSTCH

Row | SMILES | pKd [1] | pKd [2]
1 | NC[C@H](O)c1ccc(O)cc1 [octopamine] | 6.73 | 
2 | NCCc1ccc(O)cc1 [tyramine] |  | 7.35
